Test results as given in paper PMC8968902 (Haematologica, 2021).

How the values were obtained:
[1] = reported half-lives; cited from earlier work
[2] = tested on: CCL3; conditions: BTKi-naïve patients; cited from earlier work
[3] = tested on: CCL4; conditions: BTKi-naïve patients; cited from earlier work
[4] = tested on: TNFa; conditions: BTKi-naïve patients; cited from earlier work
[5] = target: BTK WT (Homo sapiens, UniProt Q06187); experiment: In vitro cellular assay, BTK residence time, BTK WT; type: cell-based; conditions: read-out: BTK residence time
BTK WT, sequence (Q06187 whole entry): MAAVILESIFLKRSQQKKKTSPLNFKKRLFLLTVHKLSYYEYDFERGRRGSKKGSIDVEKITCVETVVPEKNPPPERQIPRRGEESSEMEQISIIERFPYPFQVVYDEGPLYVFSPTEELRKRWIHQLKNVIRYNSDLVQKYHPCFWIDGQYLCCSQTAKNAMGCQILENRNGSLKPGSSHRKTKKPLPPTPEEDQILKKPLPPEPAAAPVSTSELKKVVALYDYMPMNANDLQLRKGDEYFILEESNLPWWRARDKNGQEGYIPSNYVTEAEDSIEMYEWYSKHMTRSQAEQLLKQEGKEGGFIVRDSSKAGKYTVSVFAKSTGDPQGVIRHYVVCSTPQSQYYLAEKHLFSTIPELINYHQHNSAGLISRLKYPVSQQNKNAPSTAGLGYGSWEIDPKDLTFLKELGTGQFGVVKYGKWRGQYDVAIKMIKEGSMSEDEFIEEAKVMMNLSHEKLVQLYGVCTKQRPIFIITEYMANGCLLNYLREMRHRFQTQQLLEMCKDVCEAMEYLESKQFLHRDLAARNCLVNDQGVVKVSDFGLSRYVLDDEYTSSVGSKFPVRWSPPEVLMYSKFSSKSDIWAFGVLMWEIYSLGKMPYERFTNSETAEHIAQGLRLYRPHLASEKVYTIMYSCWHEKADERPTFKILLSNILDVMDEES

[6] = Phase Ib dose-escalation study: safety and tolerability in patients; type: in vivo, human
[7] = tested on: relapsed/refractory CLL or other B-cell malignancies; experiment: Phase Ib dose-escalation study: clinical activity; type: in vivo, human
[8] = tested on: CCL3; experiment: Serum cytokine levels by ELISA in CLL patients; type: in vivo, human; conditions: after one cycle, 246, 328 and 410 mg dose levels
[9] = tested on: CCL4; experiment: Serum cytokine levels by ELISA in CLL patients; type: in vivo, human; conditions: after one cycle, 246, 328 and 410 mg dose levels
[10] = tested on: TNFa; experiment: Serum cytokine levels by ELISA in CLL patients; type: in vivo, human; conditions: after one cycle, 246, 328 and 410 mg dose levels
[11] = Pharmacokinetics in patients; type: in vivo, human; conditions: 38 patients, 20.5-410 mg BID
Method in brief: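 Phase Ib, patients with relapsed/refractory CLL or other B-cell malignancies; test compound given orally as capsules twice daily at seven escalating dose levels, 20.5 mg/dose up to 410 mg BID. Pharmacokinetic data from 38 patients across the ~12 hour dosing interval; trough concentrations taken on cycle 1 day 8.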

[12] = Protein binding; type: in vitro ADME

Q: With `O=C(c1ccc(Oc2ccccc2)cc1Cl)c1c[nH]c2ncnc(N[C@@H]3CC[C@@H](CO)OC3)c12` [ARQ 531] as the compound, how does the Half-life [1] read?
A: ~55 h

Q: With `C=CC(=O)N1CCC[C@@H](n2nc(-c3ccc(Oc4ccccc4)cc3)c3c(N)ncnc32)C1` [Ibrutinib, ibrutinib] as the compound, how does the “Median decrease in CCL3” value [2] read?
A: ≥ 80%

Q: And the “Median decrease in CCL4” value [3]?
A: ≥ 80%

Q: What about the “Median decrease in TNFa” value [4] of the same compound?
A: ≥ 80%

Q: Which Half-life [1] does the source give for `COc1ccc(F)cc1C(=O)NCc1ccc(-c2nn([C@@H](C)C(F)(F)F)c(N)c2C(N)=O)cc1` [Pirtobrutinib, pirtobrutinib] here?
A: approximately 20 hours

Q: Which residence time [5] does the source give for `NC(=O)[C@H]1CCN(c2ncnc(N)c2F)C[C@@H]1N1CCC[C@@H](Nc2cc(Cl)cc(C(F)(F)F)c2)C1=O` [Vecabrutinib, vecabrutinib] here?
A: 15 min

Q: And the “Grade ≥3 AE at the two highest dose levels” value ([6]; 328 and 410 mg BID)?
A: no grade ≥3 AE observed

Q: And the “AE considered treatment-related by the investigator: anemia” value ([6]; all patients)?
A: 10%

Q: And the “AE considered treatment-related by the investigator: fatigue” value ([6]; all patients)?
A: 10%

Q: And the “Grade ≥3 AE: anemia” value ([6]; all patients)?
A: 23%

Q: And the “Grade ≥3 AE: thrombocytopenia” value ([6]; all patients)?
A: 10%

Q: And the “Patients with one or more serious AE (SAE)” value ([6]; all patients)?
A: seven

Q: And the “Treatment-emergent AE: anemia” value ([6]; all patients)?
A: 31%

Q: And the “Treatment-emergent AE: dyspnea” value ([6]; all patients)?
A: 21%

Q: And the “Treatment-emergent AE: fatigue” value ([6]; all patients)?
A: 21%

Q: And the “Treatment-emergent AE: headache” value ([6]; all patients)?
A: 21%

Q: What about the “Treatment-emergent AE: nausea” value ([6]; all patients) of the same compound?
A: 21%

Q: What about the Maximum-tolerated dose ([6]; doses 20.5-410 mg BID) of the same compound?
A: not reached

Q: What about the “Cardiac events or clinically significant electrocardiogram findings” value ([6]; human, in vivo) of the same compound?
A: no cardiac events or clinically significant electrocardiogram findings

Q: And the Dose-dependent toxicity ([6]; human, in vivo)?
A: No obvious pattern of dose-dependent toxicity

Q: And the “SAE related to study treatment per the investigator” value ([6]; human, in vivo)?
A: No SAE were considered related to study treatment

Q: What about the “SAE: hematuria” value ([6]; human, in vivo) of the same compound?
A: 1 patient

Q: What about the “SAE: intestinal perforation” value ([6]; human, in vivo) of the same compound?
A: 1 patient

Q: What about the “SAE: lymphocytosis” value ([6]; human, in vivo) of the same compound?
A: 1 patient

Q: What about the “Dose up to which well-tolerated” value ([6]; oral capsules, highest dose studied) of the same compound?
A: 410 mg BID

Q: What about the “Best response of stable disease (SD), patients” value ([7]; 11 CLL, 1 MCL, 1 marginal zone lymphoma) of the same compound?
A: 13 patients

Q: What about the “Patients with PR or SD who received vecabrutinib for ≥6 months” value ([7]; of 14 patients with PR or SD) of the same compound?
A: Eight

Q: What about the “Median time on study treatment” value ([7]; patients with PR or SD) of the same compound?
A: 28.5 weeks

Q: And the “Mean reduction in serum CCL3” value [8]?
A: 34-62%

Q: And the “Mean reduction in serum CCL4” value [9]?
A: 33-59%

Q: And the “Mean reduction in serum TNFa” value [10]?
A: 24-57%

Q: What about the “Dose proportionality of exposure and median steady-state Ctrough” value [11] of the same compound?
A: approximately dose-proportional

Q: What about the Protein bound [12] of the same compound?
A: 98.7%
